Test results taken from PubChem BioAssay AID624467 (The Scripps Research Institute Molecular Screening Center, 2012).
Hit rate of the full screen: of about 360,000 compounds, about 3,600 (1%) were called active.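 Rule for the calls: active = activation above the mean activation of all test compounds in the run plus 3 SD (cut at about 38% in these data); inactive = the rest.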 Shown is part of a subset that was picked to be rich in actives.

The compounds below were run against Trace amine-associated receptor 1 (Homo sapiens) (UniProt Q96RJ0) (assay: activators of TAAR1 calcium mobilization – Fluo-8 calcium fluorescence, CHO RD-HGA16 cells, primary screen (AID 624467)). Conditions: CHO RD-HGA16 TAAR1, Fluo-8 calcium fluorescence; at 3 µM; hits give high values; vehicle wells 0%, saturating PEA agonist 100%.
Method in brief: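 test system = CHO RD-HGA16 cells carrying human TAAR1 plus Gα16 | schedule = 17-24 h seeding, 75 min 37 °C dye, 30 min RT | compound dosing = 3 µM single concentration | control set = DMSO and PEA EC100 | replicates = n 1 | signal = Fluo-8 fluorescence, 5 s baseline then 140 s kinetic read | measure = percent activation vs PEA EC100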

Chain of Trace amine-associated receptor 1 (Homo sapiens) (Q96RJ0 whole entry, looked up): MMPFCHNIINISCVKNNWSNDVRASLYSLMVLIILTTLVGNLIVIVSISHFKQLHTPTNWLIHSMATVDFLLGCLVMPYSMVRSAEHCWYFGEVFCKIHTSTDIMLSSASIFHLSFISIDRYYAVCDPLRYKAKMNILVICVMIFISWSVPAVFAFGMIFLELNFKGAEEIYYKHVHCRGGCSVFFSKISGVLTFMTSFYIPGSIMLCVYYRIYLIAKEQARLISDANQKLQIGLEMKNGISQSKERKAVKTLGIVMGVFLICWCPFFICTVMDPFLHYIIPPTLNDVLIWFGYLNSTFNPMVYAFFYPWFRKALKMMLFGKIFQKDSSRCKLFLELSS

activation, active:
Cc1cccc(CN2CCC(CNC(=O)Nc3ccc(F)c(Cl)c3)CC2)c1 39.9%
O=C1CCCC(O)=C1C=NCCc1ccccc1 60.6%
NC[C@H](Cc1ccccc1)NCCc1cc(C(F)(F)F)cc(C(F)(F)F)c1 47.6%
O=C(Nc1cccc(-c2cccc(Cl)c2)c1)C1CCN(C2CCC2)CC1 45.3%
Cc1cccc(CCNS(=O)(=O)c2ccc(S(=O)(=O)NC3CCCC3)cc2)c1 42.8%
Cc1cc(O)ccc1-c1cc(C(=O)NCc2cc(C(F)(F)F)cc(C(F)(F)F)c2)[nH]n1 39.9%
Cc1cccc(C)c1NC(=O)N1CC(C)OC(C)C1 (stereo unspecified) 41.9%
CC1(c2ccc(Cl)cc2)NC(=O)N(CC(=O)c2ccc3c(c2)OCO3)C1=O (stereo unspecified) 48.4%
O=C(Nc1ccncc1)Nc1ccc(F)cc1 78.9%
CC(C)(C)CC(=O)Nc1nc(C(N)Cc2ccc(C(F)(F)F)cc2)cs1 (stereo unspecified) 63.4%
Cc1ccc(NC(=O)Cn2sc3ccccc3c2=O)cc1 37.5%
COc1ccc(C(C(O)C(=O)c2c[nH]c3ccccc23)N2CCN(c3ccccc3)CC2)cc1 (stereo unspecified) 39.9%
COc1ccc(C(CNC(=O)c2cccc(S(=O)(=O)Nc3ccc(Br)cc3)c2)N(C)C)cc1 (stereo unspecified) 40.2%
Nc1nnn(CC(=O)N/N=C/c2ccccc2)n1 43.3%
CCCCCCCCCCOC(=O)Cn1c(COc2ccc(C)cc2)[n+](C)c2ccccc21 74.1%
O=C1C=C(c2ccc(Cl)cc2)C(=O)N1Nc1ccccc1 58.9%
CN(C(=O)CN(CCO)CC(=O)N(C)C(C)(C)Cc1ccccc1)C(C)(C)Cc1ccccc1 125%

activation, inactive:
COC(=O)Nc1nc2ccc(C(=O)C3CC3)cc2[nH]1 0.33%
COCCNC(=O)c1cc2c(Br)ccc(Br)c2nc1N 0.74%
CCOC(=O)N(C)c1c(CC)nc2c(OCc3ccccc3C(=O)OC)cccn12 0.97%
COc1ccc(C2c3ccc(O)cc3Oc3ncn(CCCO)c(=N)c32)cc1OC (stereo unspecified) 0.73%
CC[C@H](C)[C@H]1CNC(=O)C(=O)N1CC1CCN(CCc2ccc(OC)c(OC)c2)CC1 -0.17%
O=C(NCc1ccccc1)[C@H]1CCCN1C(=O)[C@H]1CCCN1C(=O)c1cc(F)cc(F)c1 -0.16%
O=Cc1c(NCCCN2CCCC2=O)c2ccccc2[nH]c1=O 1.42%
O=C(CN1CCc2ccccc21)NC(c1ccccc1)c1ccccc1 -0.06%
CC(NC(=O)C(=O)NN=C1CCC(C(C)(C)C)CC1)c1ccccc1 (stereo unspecified) -1.32%
Cc1ccc(C)c(-n2nnnc2SCC(=O)c2c(N)n(C)c(=O)n(C)c2=O)c1 2.95%
CC(C)N(Cc1ccccc1)C(=O)COC(=O)c1ccccc1SCC(=O)N1CCCC1 15.6%
C#CCOc1ccc(/C=C2/C(=O)ON=C2C)cc1OCC 26.1%
O=C(C(=O)N1CCC(CNS(=O)(=O)Cc2ccccc2)CC1)c1cc2ccccc2o1 3.18%
CCCCNS(=O)(=O)CCNCc1ccccc1OC -1.08%
CCCc1nnc(NC(=O)CCC(=O)N2CCN(S(=O)(=O)c3ccc(OC)cc3)CC2)s1 4.53%
CCCCCCCCN1C(=O)[C@@H](CC(=O)NCCCC)C[C@@]2(C(=O)OC)C1=C[C@H](C(C)(C)C)O[C@@H]2C -1.86%
CC1CCCN(c2cccc3c2S(=O)(=O)N(Cc2ccc(F)cc2)[C@@H](C)[C@H](c2ccccc2)O3)C1 (stereo partly specified) 0.84%
COc1ccc(S(=O)(=O)Nc2ccc3c(c2)C(=O)N([C@H](C)CO)C[C@H](C)[C@@H](CN(C)C)OCCCC[C@H](C)O3)cc1 1.27%
Cc1cc(OCCCC(=O)NCCN2C(=O)S/C(=C\c3cccnc3)C2=O)ccc1Cl 16.7%
CN1C(=O)CN2CCc3ccccc3C2c2cc(Cl)ccc21 (stereo unspecified) 3.95%
COCCCN(C(=O)CSCc1ccc(C)cc1)c1c(N)n(Cc2ccccc2)c(=O)[nH]c1=O 0.76%
O=C(NCc1ccccc1)[C@H]1CCCN1C(=O)[C@H]1CCCN1C(=O)N1CCOCC1 1.52%
O=C(c1cc(-c2cccc(O)c2)on1)N1CCc2ccccc2C1 31.8%
COC(=O)[C@]12C[C@H](CC(=O)NCc3ccc(OC)c(OC)c3)C(=O)N(Cc3ccccc3)C1=C[C@H](C(C)C)O[C@@H]2C1CC1 -0.82%
CC(C)(C)Nc1c(N)c(=O)oc2ccccc12 9.39%
Nc1ncnc2c1ncn2[C@@H]1O[C@H](C(=O)N[C@@H](CCc2ccccc2)C(=O)N2CCCN(Cc3cccs3)CC2)[C@@H](O)[C@H]1O -0.59%
Cn1nnc(NC(=S)NC(=O)c2ccccc2)n1 0.43%
O=S(=O)(Nc1cc(S(=O)(=O)N2CCOCC2)ccc1N1CCCC1)c1cccs1 -2.22%
COCc1[nH]nc2c1C(c1ccccc1)N(c1ccccc1)C2=O (stereo unspecified) 0.37%
O=C(CC1NCCc2ccccc21)Nc1cccc(Cl)c1 (stereo unspecified) 9.23%
COc1ccc(N(C)C(=O)C2CCN(S(=O)(=O)c3cccc4nsnc34)CC2)cc1 2.99%
Cc1cccc(CCNS(=O)(=O)c2ccc3c(c2)NC(=O)CO3)c1 5.47%
COc1ccc(CNC(=O)c2ccc(-c3cccnc3)c3ccoc23)cc1OC 19.1%
CCN(CC)P(=O)(Nc1ccc(SC(F)F)cc1)c1ccc(N(C)C)cc1NC(=O)c1ccco1 (stereo unspecified) 1.83%
Cc1ccc(C(=O)CCC(=O)N(C)CC(=O)Nc2c(Cl)cccc2Cl)cc1 -0.39%
C/C(CC(=O)Nc1cccc(C(F)(F)F)c1)=N\NC(=O)C(=O)NCC(C)C 4.66%
COc1cc(NC(=O)c2ccc(-c3csc(C)n3)cc2)c(OC)cc1Cl 3.15%
CC1CN(S(=O)(=O)c2cccc(C(F)(F)F)c2)CN1C(=O)N1CCOCC1 (stereo unspecified) -1.03%
COc1cc(OC)c(NC(=O)C2CCCN2C(=O)OCc2ccccc2)cc1Cl (stereo unspecified) 1.2%
CCC(Sc1nncn1C)C(=O)Nc1nnc(-c2ccc(Cl)cc2)s1 (stereo unspecified) 0.73%
Cc1ccc2cc(C)c(N3CCC(C)CC3)nc2c1 17.1%
COC(=O)c1c(-c2ccc(OC)cc2)c2c(c3c4cc(OC)ccc4n(S(=O)(=O)c4ccc(F)cc4)c13)C(=O)N(C)C2 -0.58%
COc1ccc(OC)c(C(C)NC(=S)Nc2ccc(S(=O)(=O)Nc3ncccn3)cc2)c1 (stereo unspecified) 1.66%
CCC(CC)NC(=O)CSc1nnc(-c2c[nH]c3ccccc23)o1 3.45%
CCCN1C(=O)C(Cc2nc3ccccc3c(=O)n2-c2ccccc2)c2cc(C)ccc21 (stereo unspecified) 13.8%
O=C1CC(c2ccccc2)CC(O)=C1C=NCCN1CCOCC1 (stereo unspecified) 2.73%
COC(=O)Cc1nnn2c1[C@H](C)[C@H](c1ccccc1Br)OCC2 2.69%
C=CCNC(=O)COC(=O)CNC(=O)c1cc(Cl)cc([N+](=O)[O-])c1 -0.52%
O=C(COc1ccc(Br)cc1F)NC1CCN(Cc2ccccc2)CC1 7.63%
O=C1C2(c3ccccc3)CN(CCCO)CC1(c1ccccc1)CN(CCCO)C2 2.41%
COc1cccc(NC(=O)N(C)C[C@@H]2OCc3cn(nn3)CCCC(=O)N([C@@H](C)CO)C[C@H]2C)c1 1.34%
N/C(=N\c1nc2ccccc2o1)NC(=O)C(Cc1ccccc1)N1C(=O)c2ccccc2C1=O (stereo unspecified) -1.96%
O=C(NCc1ccccc1)[C@@H]1CCCN1C(=O)[C@H]1CCCN1C(=O)c1cccc(Cl)c1 -0.12%
CCC(C)C(CO)NC(=O)/C=C/[C@H]1O[C@@H](n2cnc3c(NC(=O)c4ccccc4)ncnc32)[C@H](O)[C@@H]1O (stereo partly specified) 2.69%
S=C(NN=C1CCN(Cc2ccccc2)CC1)NC1CCCCC1 1.76%
CC(C)c1ccc(NC(=O)Cn2ncc3ccccc32)cc1 1.09%
O=C(NCC1(N2CCCCC2)CCCCC1)c1cccc(S(=O)(=O)Nc2ccccc2Cl)c1 -0.1%
COc1ccc2c(c1)CCc1c(C(=O)N3CCc4ccccc4C3)noc1-2 13.8%
O=C1[C@@H](c2ccccc2)[C@@H](c2ccccc2)N1c1ccccc1 3.32%
COc1cc(OC)cc(C(=O)NC(C(=O)N2CCC2)C(C)C)c1 (stereo unspecified) 0.84%
Cc1ccc(C2(C)NC(=O)N(CC(=O)Nc3ccccc3C(=O)N3CCCCC3)C2=O)cc1 (stereo unspecified) 9.97%
CCOC(=O)c1cnc(SC)nc1Sc1ccc(Cl)cc1Cl 9.74%
O=C(Nc1c(Cl)c(C2CC2)nn1-c1ccccc1)C(Cl)(Cl)Cl 1.51%
CC(=O)Nc1ccc(SC[C@H](Cc2ccccc2)N2CC[C@@H](C)CCC2=O)cc1 9.24%
COc1ccc(-c2ccccc2C2Cc3nnccc3CN2C(=O)Nc2ccccc2)cc1 (stereo unspecified) -0.83%
Cc1ccc(S(=O)(=O)N2CCN(C(=O)CN3C(=O)NC(C)(c4ccc(Cl)cc4)C3=O)CC2)c(C)c1 (stereo unspecified) 9.36%
O=C1CCN(C(=O)Nc2ccccc2)N1 3.7%
CCOC(=O)c1csc(NC(=O)Nc2cccc(OC)c2)n1 14.4%
COCCn1c(SC(C)C(=O)NC2CC2)nnc1-c1cccc(C)c1 (stereo unspecified) 3.19%
